H69AR inhibit: blocks growth of human H69AR lung tumor cells; AID 598; 6% of 85,000 active; H69AR lung tumor viability, ATP luminescence, 72 h; hits give low values; viability, % at 10 µM;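 active = viability at or below 40%; inactive = viability above 40%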;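 also: multidrug resistant small cell line overexpressing MRP-1 efflux transporter; 100% = mean luminescence of untreated control wells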
HCT116 PTEN-null: suppresses growth of cells with PTEN deletion. AID 827. HCT116 PTEN-null viability, CellTiter-Glo, 60 h; hits give low values. viability, % at 10 µM. 1.2% of 140,000 active;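 active = viability at or below a set limit, 4 SD under the median of all tested compounds, cut at about 3.7% in these data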;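 also: PTEN knockout HCT116 line with beta catenin targeted HCT116 as companion control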
Fibroblast inh: blocks proliferation of human lung fibroblasts | LL 47 human lung fibroblast viability, ATP luminescence; hits give low values | viability, % at 10 µM | 1.1% of 85,000 active | AID 719;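 active = viability at or below 50% in the single dose screen; inactive = viability above 50%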;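 also: compound exposure lasted 72 h before the ATP readout; 100% = median luminescence of untreated cell-only wells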
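Material: Human LL 47 lung fibroblast cells | Input: 1,150 cells/well | Buffer or medium: IMEM plus 15% FBS | Compound dosing: 0.1% DMSO in all compound wells | Times: Overnight cell rest, 72 h compound treatment at 37 °C | Signal: CellTiter-Glo luminescence measuring cellular ATP | Measure: % viability versus median cells-only luminescence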
bCat KO growth: beta-catenin-lacking colon tumor cell growth suppression | HCT116 beta-catenin knockout viability, CellTiter-Glo, 60 h; hits give low values | viability, % at 10 µM | 1.5% of 140,000 active | AID 818;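 active = viability at or under a set limit, the compound median less 4 SD, cut at about 6% in these data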;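 also: 0% = Hyamine 1622 control at 20 µM and 100% = untreated cell control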
HUVEC prolif 384: blocks proliferation of human endothelial cells; HUVEC proliferation, CellTiter-Glo luminescence, 72 h; hits give low values; viability, % at 10 µM (by protocol); 1.1% of 86,000 active; AID 648;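 active = viability at or below 30%; inactive = viability above 30%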;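 also: 100% = median luminescence of DMSO-only cell control wells on each plate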
Numbers without * were called inactive; nt = not tested or not shown. The sample as a whole holds a higher share of hits than the screen did.

SMILES	H69AR inhibit	HCT116 PTEN-null	Fibroblast inh	bCat KO growth	HUVEC prolif 384
O=C(NCc1ccccc1)[C@@H]1C[C@H]1[C@@H](NP(=O)(c1ccccc1)c1ccccc1)c1ccccc1	nt	75.9	nt	84.1	nt
Cc1ccccc1N1C(=O)c2ccccc2N2C(=O)c3ccccc3C12 (stereo not drawn)	57.7	75.3	80.2	76.1	84.6
CCOC(=O)N1CCC(Nc2ncnc3c2cnn3-c2ccccc2)CC1	28.1*	92.0	98.8	93.1	92.9
CC1=C(C)/C(=N/OC(=O)c2cccc([N+](=O)[O-])c2)C=CC1=O	10.9*	1.7*	89.2	1.6*	87.7
CCN(CC)CCCN1CC(O)=C(c2nc3ccccc3s2)C1=N	87.3	97.2	89.0	95.1	79.3
COc1cc(Nc2nnc(C)s2)c(Cl)cc1Cl	90.5	102.1	111.4	115.8	103.6
COc1ccccc1OCC(=O)NNC(=O)C(=O)N1CCCC1	nt	93.1	nt	92.4	nt
C=CCNC(=O)c1c(N)n(-c2ccc3c(c2)OCO3)c2nc3ccccc3nc12	12.7*	38.4	30.7*	65.4	37.0
COC(=O)[C@@H]1[C@@H](C#N)C2(c3ccccc3-c3ccccc32)N(c2ccc(Cl)cc2)N1C#N	0.2*	86.8	40.1*	95.3	21.0*
O=C(CSc1nc2c(cnn2-c2ccccc2)c(=O)[nH]1)c1ccc(Cl)cc1	36.2*	103.2	97.6	92.9	88.2
OCCCNc1nc(-c2ccc(Cl)cc2)nnc1-c1ccccc1	nt	87.3	nt	91.2	nt
O=C(CCSc1nc2ccccc2s1)N/N=C/c1c(O)ccc2ccccc12	nt	3.2*	nt	4.6*	nt
COc1ccc(Cl)cc1NC(=O)Nc1ccc(Br)cn1	37.7*	68.2	90.8	75.8	97.6
O=C(Nc1ccccc1)N1CCN(Cc2ccc3c(c2)OCO3)CC1	94.2	86.3	94.0	91.8	97.5
CC(C)(C)C(=O)Cn1c(=N)n(Cc2ccccc2)c2ccccc21	38.4*	79.1	91.1	83.1	113.0
COC(=O)CSc1nc2cc(C)ccc2cc1C#N	78.2	81.4	nt	84.7	81.2
O=C(Nc1ccc(F)cc1)Nc1nnc(-c2ccncc2)s1	nt	20.4	nt	32.2	nt
CC1(C)Cc2c(C#N)c(OCC(=O)c3ccc(Cl)cc3)nc(-c3ccoc3)c2CO1	49.9	75.8	39.2*	64.2	76.5
COc1ccc(-c2nnc3ccc(SC)nn23)cc1	49.3	85.0	87.9	72.0	74.9
CCN(CC)C(=O)C1CCCN(c2ccc([N+](=O)[O-])cc2/C=N/NC(=O)c2cccc(O)c2)C1 (stereo not drawn)	nt	50.5	nt	56.4	nt
N#Cc1ccc(-c2ccc(F)cc2)nc1SCC(=O)Nc1sc2c(c1C#N)CCC2	nt	49.2	nt	46.0	nt
O=C(Nc1nc(COc2ccccc2)cs1)C12CC3CC(CC(C3)C1)C2	39.2*	29.9	87.1	38.7	55.5
C/C(=N/NC(=O)Cc1cccs1)c1ccco1	nt	92.4	nt	96.5	nt
CCN1CNC(=S)N(Cc2ccccc2)C1	nt	87.8	nt	83.2	nt
O=[N+]([O-])c1ccccc1Sc1nccn1Cc1ccccc1	nt	99.0	nt	92.5	nt
SMILES	H69AR inhibit	HCT116 PTEN-null	Fibroblast inh	bCat KO growth	HUVEC prolif 384
COc1cccc(C2=CC(c3cccc(OC)c3OC)n3nnnc3N2)c1 (stereo not drawn)	nt	12.1	nt	8.9	nt
O=c1[nH]c(N2CCN(c3ccccc3)CC2)nc2c1CCCC2	21.3*	106.9	100.4	106.2	76.8
CC(Sc1nnc(-c2cccs2)n1-c1ccccc1)C(=O)NCc1ccc2c(c1)OCO2 (stereo not drawn)	38.8*	94.0	103.4	94.8	101.9
N=c1n(Cc2ccccc2)c2ccccc2n1CC(O)c1ccccc1 (stereo not drawn)	38.2*	48.4	88.0	36.9	89.3
O=C(Nc1c(C(=O)Nc2cccc(F)c2)oc2ccccc12)c1ccc2c(c1)OCO2	24.4*	73.4	70.9	74.4	73.9
CC(=O)c1c(N2CCN(Cc3ccccc3)CC2)[nH]c(-c2ccccc2)nc1=S	4.6*	90.5	93.4	92.5	77.3
c1ccc(-c2noc(-c3ccc4c(c3)OCO4)n2)nc1	23.3*	12.3	104.0	10.8	29.3*
CC1(C)CC(=O)C(C(C#Cc2ccccc2)C2=C(O)CC(C)(C)CC2=O)=C(O)C1	29.4*	93.2	82.7	80.3	81.8
CCN(CC)S(=O)(=O)c1ccc(NC2CCCc3ccccc32)nc1 (stereo not drawn)	87.4	0.5*	93.9	0.6*	90.2
O=C(Nc1ccc2nc(-c3cccs3)[nH]c2c1)c1cccs1	39.1*	70.8	91.7	77.6	61.3
Cc1cc(C)nc(N2CCN(c3nnnn3-c3ccccc3)CC2)n1	89.7	103.3	95.3	102.7	93.8
COc1cccc(OCc2nc3ncc(Br)cc3[nH]2)c1	24.9*	17.7	47.3*	10.8	48.1

Screening data as filed in PubChem.
